Experimental data gathered from unrelated publications.
Protocols differ between the studies behind these lines.
Organism: Severe acute respiratory syndrome coronavirus 2

CC(CN1c2ccccc2Sc2ccccc21)N(C)C (centres unmarked)  IC50 (viral replication; inhibitor; A549-ACE2): 0.575 µM
Nc1nc2nc[nH]c2c(=S)[nH]1  IC50 (viral replication; inhibitor; Huh-7): 0.178 µM
CC(=O)OC[C@H]1O[C@@H](Sc2nc(N)c(C(=O)Nc3ccccc3)c(=S)[nH]2)[C@H](OC(C)=O)[C@@H](OC(C)=O)[C@@H]1OC(C)=O  IC50 (viral replication; Vero C1008; 72 h): 126 µM
CCCC(CCC)C(=O)O  IC50 (viral replication; inhibitor; Huh-7): > 2 µM
CC[C@@H](C)[C@@H]1NC(=O)[C@@H]2CCCN2C(=O)[C@H](Cc2ccccc2)N(C)C(=O)[C@H](Cc2ccccc2)NC(=O)[C@H](C(C)C)N(C)C(=O)[C@@H]([C@H](C)CC)OC(=O)[C@H](C(C)(C)O)N(C)C(=O)[C@H](CC(C)C)NC(=O)[C@H](C(C)C)N(C)C1=O  IC50 (viral replication; inhibitor; Calu-3; 40 h): 4.53 µM
CCN(CC)CCS(=O)(=O)[C@@H]1CCN2C(=O)c3coc(n3)CC(=O)C[C@H](O)/C=C(C)/C=C/CNC(=O)/C=C/[C@@H](C)[C@@H](C(C)C)OC(=O)[C@@H]12  IC50 (viral replication; inhibitor; Huh-7): > 2 µM
COc1c(O)cc2oc(-c3ccccc3)cc(=O)c2c1O  IC50 (viral replication; inhibitor; Vero C1008): 15.1 µM
C[C@]12C=CC(=O)C=C1CC[C@@H]1[C@@H]2[C@@H](O)C[C@@]2(C)[C@H]1C[C@H]1O[C@@H](C3CCCCC3)O[C@]12C(=O)CO  IC50 (viral replication; VeroE6/TMPRSS2): 8.1 µM
COc1cc2c(cc1OC)C(=O)C(CC1CCN(Cc3ccccc3)CC1)C2 (centres unmarked)  IC50 (viral replication; inhibitor; A549-ACE2): 7.76 µM
Nc1nc(S[C@@H]2O[C@H](CO)[C@@H](O)[C@H](O)[C@H]2O)[nH]c(=S)c1C(=O)Nc1ccc(Cl)cc1  IC50 (viral replication; Vero C1008; 72 h): 45.3 µM
COc1cc2c(cc1OC)CN(CCc1ccc(NC(=O)c3cccc4c(=O)c5cccc(OC)c5[nH]c34)cc1)CC2  IC50 (viral replication; Vero C1008): 0.575 µM
C=C[C@@H]1C[C@]1(NC(=O)[C@@H]1C[C@@H](Oc2ncc(OC)c3ccc(Cl)cc23)CN1C(=O)[C@@H](NC(=O)OC(C)(C)C)C(C)(C)C)C(=O)NS(=O)(=O)C1CC1  IC50 (viral replication; HEK-293T): 48.4 µM
COc1c(C)c2c(c(O)c1C/C=C(\C)CCC(=O)OCCN1CCOCC1)C(=O)OC2  IC50 (viral replication; inhibitor; Calu-3; 40 h): 2.15 µM
CCOC(=O)N1CCC(=C2c3ccc(Cl)cc3CCc3cccnc32)CC1  IC50 (viral replication; inhibitor; Huh-7): > 2 µM
CN(C)CCCN1c2ccccc2Sc2ccc(Cl)cc21  IC50 (viral replication; inhibitor; Vero C1008): 3.14 µM
CC(C)(C)CC(C)(C)c1ccc(O)c(Cc2ccc(Cl)cc2Cl)c1  IC50 (viral replication; inhibitor; Calu-3; 40 h): 3.26 µM
N=C(N)NCCN1CCCCCCC1  IC50 (viral replication; inhibitor; Huh-7): > 2 µM
CC(C)N1CCN(c2ccc(OCC3COC(Cn4cncn4)(c4ccc(Cl)cc4Cl)O3)cc2)CC1 (centres unmarked)  IC50 (viral replication; inhibitor; Vero C1008): 11.9 µM
COc1ccc(CN2CCN(Cc3ccccc3)CC2)cc1  IC50 (viral replication; Vero C1008): 1.58 µM
C[C@H](Nc1nc(N2CCNCC2)nc2ccccc12)c1ccccc1  IC50 (cytopathic effect; Vero C1008; 72 h): 10 µM
COC(=O)Nc1nc2ccc(C(=O)c3ccccc3)cc2[nH]1  IC50 (viral replication; inhibitor; Vero C1008): 0.25 to 1.2 µM
CC(C)(C)OC(=O)N[C@H]1CCCCC/C=C\[C@@H]2C[C@@]2(C(=O)NS(=O)(=O)C2CC2)NC(=O)[C@@H]2C[C@@H](OC(=O)N3Cc4cccc(F)c4C3)CN2C1=O  IC50 (viral replication; HEK-293T): > 50 µM
CC(C)(C)[C@]1(O)CCN2C[C@H]3c4ccccc4CCc4cccc(c43)[C@@H]2C1  IC50 (viral replication; Vero C1008): 6.17 µM
CCN(CC)CCOc1ccc2c(c1)C(=O)c1cc(OCCN(CC)CC)ccc1-2  IC50 (viral replication; inhibitor; Vero; 24 h): 79.2 µM
CC[C@H](C)C[C@H](C)CCCCCCCCC(=O)N[C@H]1C[C@@H](O)[C@@H](NCCN)NC(=O)[C@@H]2[C@@H](O)CCN2C(=O)[C@H]([C@H](O)CCN)NC(=O)[C@H]([C@H](O)[C@@H](O)c2ccc(O)cc2)NC(=O)[C@@H]2C[C@@H](O)CN2C(=O)[C@H]([C@@H](C)O)NC1=O  IC50 (viral replication; inhibitor; Vero; 24 h): > 200 µg/mL
Cc1ccc(NC(=O)c2c(N)nc(S[C@@H]3O[C@H](CO)[C@@H](O)[C@H](O)[C@H]3O)[nH]c2=S)cc1  IC50 (viral replication; Vero C1008; 72 h): 73.7 µM
COc1ccc2c(O[C@@H]3C[C@H]4C(=O)N[C@]5(C(=O)NS(=O)(=O)C6CC6)C[C@H]5/C=C\CCCCN(C)C(=O)[C@@H]4C3)cc(-c3nc(C(C)C)cs3)nc2c1C  IC50 (viral replication; HEK-293T): 2.3 µM
Fc1ccc(-n2cc(CCCCN3CCC4(CC3)OCc3ccccc34)c3ccccc32)cc1  IC50 (viral replication; inhibitor; A549-ACE2): 2.04 µM
CC(C)c1nc(CN(C)C(=O)N[C@H](C(=O)N[C@@H](Cc2ccccc2)C[C@H](O)[C@H](Cc2ccccc2)NC(=O)OCc2cncs2)C(C)C)cs1  IC50 (viral replication; inhibitor; Vero C1008): 11.7 to 19.9 µM
Nc1nc(S)[nH]c(=S)c1C(=O)Nc1ccccc1  IC50 (viral replication; Vero C1008; 72 h): 341 µM
O=C(Nc1ccc([N+](=O)[O-])cc1Cl)c1cc(Cl)ccc1O  IC50 (viral replication; inhibitor; Huh-7): 0.142 µM
CC(Nc1nc(N2CCNCC2)nc2ccccc12)c1ccccc1N (centres unmarked)  IC50 (viral entry; inhibitor; pseudovirus): 35.5 µM
CCCCCOc1ccc(-c2ccc(-c3ccc(C(=O)N[C@H]4C[C@@H](O)[C@@H](O)NC(=O)[C@@H]5[C@@H](O)[C@@H](C)CN5C(=O)[C@H]([C@@H](C)O)NC(=O)[C@H]([C@H](O)[C@@H](O)c5ccc(O)cc5)NC(=O)[C@@H]5C[C@@H](O)CN5C(=O)[C@H]([C@@H](C)O)NC4=O)cc3)cc2)cc1  IC50 (viral replication; inhibitor; Vero; 24 h): 5.4 µg/mL
COc1cccc2c1C(=O)c1c(O)c3c(c(O)c1C2=O)C[C@@](O)(C(C)=O)C[C@@H]3O[C@H]1C[C@H](N)[C@H](O)[C@H](C)O1  IC50 (viral replication; inhibitor; Calu-3; 40 h): 1.23 µM
CCN(CC)CCCC(C)Nc1ccnc2cc(Cl)ccc12 (centres unmarked)  IC50 (viral replication; inhibitor; Vero C1008): 1.38 µM
COc1ccc(NC(=O)c2c(N)nc(S[C@@H]3O[C@H](COC(C)=O)[C@@H](OC(C)=O)[C@H](OC(C)=O)[C@H]3OC(C)=O)[nH]c2=S)cc1  IC50 (viral replication; Vero C1008; 72 h): 169 µM
CCOP(=O)(OCC)N1C/C(=C\c2ccccc2)C(=O)C2(C1)C(c1ccccc1)CN(C)C21C(=O)Nc2ccc(Cl)cc21 (centres unmarked)  IC50 (viral replication; inhibitor; Vero C1008; 72 h): 10.4 µM
OC(c1cc(C(F)(F)F)nc2c(C(F)(F)F)cccc12)C1CCCCN1 (centres unmarked)  IC50 (viral replication; inhibitor; Vero C1008): 7.11 µM
COc1ccc2c(c1)[C@]13CCCC[C@@H]1[C@H](C2)N(C)CC3  IC50 (viral replication; inhibitor; A549-ACE2): 4.17 µM
Nc1nc(S[C@@H]2O[C@H](CO)[C@@H](O)[C@H](O)[C@H]2O)[nH]c(=S)c1C(=O)Nc1ccccc1  IC50 (viral replication; Vero C1008; 72 h): 47.8 µM
CCCCCCCCCC(=O)N[C@@H](Cc1c[nH]c2ccccc12)C(=O)N[C@H](CC(N)=O)C(=O)N[C@@H](CC(=O)O)C(=O)N[C@@H]1C(=O)NCC(=O)N[C@@H](CCCN)C(=O)N[C@@H](CC(=O)O)C(=O)N[C@H](C)C(=O)N[C@@H](CC(=O)O)C(=O)NCC(=O)N[C@H](CO)C(=O)N[C@@H]([C@H](C)CC(=O)O)C(=O)N[C@@H](CC(=O)c2ccccc2N)C(=O)O[C@@H]1C  IC50 (viral replication; inhibitor; Vero; 24 h): > 0.4 µg/mL
CCCCc1oc2ccc(NS(C)(=O)=O)cc2c1C(=O)c1ccc(OCCCN(CCCC)CCCC)cc1  IC50 (viral replication; inhibitor; Calu-3; 40 h): 2.95 µM
CCc1nc(C(N)=O)c(Nc2ccc(N3CCC(N4CCN(C)CC4)CC3)c(OC)c2)nc1NC1CCOCC1  IC50 (viral replication; inhibitor; Huh-7): 0.255 µM
CCN(CC)CCOc1ccc(C(O)(Cc2ccc(Cl)cc2)c2ccc(C)cc2)cc1 (centres unmarked)  IC50 (viral replication; Vero C1008): 0.759 µM
NC(=O)c1ncn([C@@H]2O[C@H](CO)[C@@H](O)[C@H]2O)n1  IC50 (viral replication; inhibitor; Vero C1008): > 10 µM
CCN(C)C(=O)Oc1cccc([C@H](C)N(C)C)c1  IC50 (viral replication; inhibitor; Huh-7): > 2 µM
CCOP(=O)(OCC)N1C/C(=C\c2ccc(Br)cc2)C(=O)C2(C1)C(c1ccc(Br)cc1)CN(C)C21C(=O)Nc2ccccc21 (centres unmarked)  IC50 (viral replication; inhibitor; Vero C1008; 72 h): 8.88 µM
